“Also recorded” adds a separate entry of the source.
Key:
LFA-1/ICAM-1 [1] = biological target: LFA-1/ICAM-1 (Homo sapiens, UniProt P20701); assay: Jurkat T-cell adhesion assay; type: cell-based; conditions: for LFA-1/ICAM-1 antagonist activity in words / IC50 level in words: Jurkat T-cell adhesion assay; for LFA-1/ICAM-1 antagonist activity in words: compared with Lifitegrast
Summary of the method: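 Jurkat E6-1 cells (RPMI 1640, 5% FBS, 37 °C, 5% CO2) labeled with 8 μM BCECF for 15 min at room temperature. Cells (5 × 10^5/well) preincubated with compound for 30 min at 37 °C, then settled 1 h at 37 °C on recombinant human ICAM-1–Fc-coated wells. Titration 10−10–10−4 M in triplicate lanes. Non-adherent cells washed off; adherent-cell fluorescence read; IC50 by four-parameter logistic regression.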

dry eye mice model [2] = assay: Goblet cell density; type: in vivo, C57/BL6 mice; conditions: 14 days, vs dry eye model group
Summary of the method: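 Dry eye was induced in female C57/BL6 mice (6–8 weeks, n = 5/group) by RH 15, 2 m/s airflow, 21–23 °C and s.c. scopolamine hydrobromide (0.5 mg/0.2 ml) three times daily for 14 days. Eye drops (5 µL) went to both eyes twice daily. Central frozen sections (6 µm) were PAS-stained, and goblet cells per mm were counted by image analysis. Mean ± SEM, 10 eyes/group.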

dry eye mice model [3] = assay: TUNEL staining of corneal epithelium in dry eye mice model; type: in vivo, C57/BL6 mice; conditions: for TUNEL positive (Cy3 labeled) cells in cornea, apoptosis: 14 days, vs dry eye model group
Summary of the method: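 Female C57/BL6 mice, 6–8 weeks, n=5/group. Dry eye induced over 14 days. Both eyes received 5 µL drops twice daily: test compound 5% or 7% W/V, vehicle, or 5% reference antagonist. Eyes then excised, OCT-embedded and cut into 6 µm frozen central sagittal sections. Sections TUNEL/DAPI-stained. TUNEL-positive cells counted in the central 200 µm corneal epithelial field at ×400. n=10 eyes/group; mean ± SEM.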

dry eye mice model [4] = assay: Dry eye mice model, overall effect; type: in vivo, C57/BL6 mice; conditions: 5% vs 7% (W/V) compound 1b, topical
Summary of the method: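 Female C57/BL6 mice (6–8 weeks, n = 5/group) were kept at RH 15, airflow 2 m/s and 21–23 °C for 14 days, with s.c. scopolamine hydrobromide (0.5 mg/0.2 ml) three times daily. Test compound (5% or 7% W/V) was given as 5 µL drops to both eyes twice daily. Read-outs were fluorescein score summed over five corneal regions, PAS goblet density and TUNEL; 10 eyes/group.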

LFA-1/ICAM-1 [5] = conditions: read-out: previously reported IC50; HUT 78T cells; cited from earlier work

Sequence of LFA-1/ICAM-1 (Homo sapiens, UniProt P20701) (P20701 26-1170): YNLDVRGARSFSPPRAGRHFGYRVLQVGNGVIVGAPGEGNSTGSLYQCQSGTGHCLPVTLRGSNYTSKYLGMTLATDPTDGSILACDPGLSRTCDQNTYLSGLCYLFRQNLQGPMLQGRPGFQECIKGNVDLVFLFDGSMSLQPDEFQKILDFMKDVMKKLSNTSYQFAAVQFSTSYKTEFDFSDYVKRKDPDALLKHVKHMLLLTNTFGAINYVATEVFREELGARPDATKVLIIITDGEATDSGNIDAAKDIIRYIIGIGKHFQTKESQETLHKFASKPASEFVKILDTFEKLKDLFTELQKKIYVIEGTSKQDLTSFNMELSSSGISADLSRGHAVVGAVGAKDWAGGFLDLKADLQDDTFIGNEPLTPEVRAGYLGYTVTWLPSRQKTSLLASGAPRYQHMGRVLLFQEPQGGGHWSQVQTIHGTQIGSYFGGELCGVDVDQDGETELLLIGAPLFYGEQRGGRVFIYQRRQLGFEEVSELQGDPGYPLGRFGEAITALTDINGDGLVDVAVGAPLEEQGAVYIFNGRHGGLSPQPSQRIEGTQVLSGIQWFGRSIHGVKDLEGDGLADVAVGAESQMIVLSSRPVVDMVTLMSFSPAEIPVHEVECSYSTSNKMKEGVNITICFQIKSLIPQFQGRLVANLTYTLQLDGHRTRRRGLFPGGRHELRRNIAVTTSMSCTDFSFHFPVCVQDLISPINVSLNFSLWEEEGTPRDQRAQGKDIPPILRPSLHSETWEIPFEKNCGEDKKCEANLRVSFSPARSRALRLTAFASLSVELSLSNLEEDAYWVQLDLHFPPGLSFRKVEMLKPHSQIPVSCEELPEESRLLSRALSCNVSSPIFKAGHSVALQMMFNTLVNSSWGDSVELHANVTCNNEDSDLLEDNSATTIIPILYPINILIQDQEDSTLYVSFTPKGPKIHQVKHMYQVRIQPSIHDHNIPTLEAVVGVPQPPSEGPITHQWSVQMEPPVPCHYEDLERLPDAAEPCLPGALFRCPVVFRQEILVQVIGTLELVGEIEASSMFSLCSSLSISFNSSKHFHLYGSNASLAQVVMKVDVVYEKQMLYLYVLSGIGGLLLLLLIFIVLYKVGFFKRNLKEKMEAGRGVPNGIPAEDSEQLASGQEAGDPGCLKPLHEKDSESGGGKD
Sequence of LFA-1/ICAM-1 (Homo sapiens, UniProt P20701) (P05107 23-769 partner): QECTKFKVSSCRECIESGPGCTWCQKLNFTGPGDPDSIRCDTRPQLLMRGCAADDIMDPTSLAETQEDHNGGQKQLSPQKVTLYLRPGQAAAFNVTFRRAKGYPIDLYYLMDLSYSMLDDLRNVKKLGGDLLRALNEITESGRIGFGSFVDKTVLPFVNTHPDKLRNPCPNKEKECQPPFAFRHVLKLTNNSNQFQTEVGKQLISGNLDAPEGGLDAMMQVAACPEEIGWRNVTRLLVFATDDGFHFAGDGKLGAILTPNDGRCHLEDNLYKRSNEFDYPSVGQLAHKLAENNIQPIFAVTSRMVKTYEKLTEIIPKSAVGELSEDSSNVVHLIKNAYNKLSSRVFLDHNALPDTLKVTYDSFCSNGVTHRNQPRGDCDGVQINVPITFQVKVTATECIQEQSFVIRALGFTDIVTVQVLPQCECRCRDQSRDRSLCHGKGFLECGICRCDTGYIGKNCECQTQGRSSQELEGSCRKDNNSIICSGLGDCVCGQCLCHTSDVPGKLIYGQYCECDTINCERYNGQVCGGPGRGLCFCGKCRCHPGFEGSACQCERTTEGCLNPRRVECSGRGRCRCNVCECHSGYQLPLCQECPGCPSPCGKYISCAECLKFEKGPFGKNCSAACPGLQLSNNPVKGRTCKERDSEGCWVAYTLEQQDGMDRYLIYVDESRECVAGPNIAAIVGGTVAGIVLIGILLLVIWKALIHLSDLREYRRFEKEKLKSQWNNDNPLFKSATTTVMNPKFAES

Row | SMILES | LFA-1/ICAM-1 antagonist activity in words (LFA-1/ICAM-1 [1]) | IC50 level in words (LFA-1/ICAM-1 [1]) | further results
1 | CS(=O)(=O)c1cccc(C[C@H](NC(=O)c2c(Cl)cc3c(c2Cl)CCN(S(=O)(=O)c2ccc4ccoc4c2)C3)C(=O)O)c1 [Compound 1a, (S)-2-(2-(Benzofuran-6-ylsulfonyl)-5,7-dichloro-1,2,3,4-tetrahydroisoquinoline-6-carboxamido)-3-(3-(methylsulfonyl)phenyl)propanoic acid] | decreased LFA-1/ICAM-1 antagonist activity obviously | – | –
2 | CS(=O)(=O)c1cccc(C[C@H](NC(=O)c2c(Cl)cc3c(c2Cl)CCN(C(=O)NCc2ccc4ccoc4c2)C3)C(=O)O)c1 [Compound 1b, (S)-2-(2-((Benzofuran-6-ylmethyl)carbamoyl)-5,7-dichloro-1,2,3,4-tetrahydroisoquinoline-6-carboxamido)-3-(3-(methylsulfonyl)phenyl)propanoic acid] | certain LFA-1/ICAM-1 antagonist activity | – | density of goblet cells on conjunctival epithelium (dry eye mice model [2]; 5% (W/V) compound 1b): significantly increased the density of goblet cells; also recorded: significantly increased goblet cell density; density of goblet cells on conjunctival epithelium (dry eye mice model [2]; 7% (W/V) compound 1b): significantly increased the density of goblet cells; also recorded: significantly increased goblet cell density; TUNEL positive (Cy3 labeled) cells in cornea, apoptosis (dry eye mice model [3]; 5% (W/V) compound 1b): markedly decreased; also recorded: protective effect on apoptosis of ocular surface cells; anti-apoptotic effect compared with Lifitegrast treatment group (dry eye mice model [3]; 5% or 7% compound 1b vs 5% Lifitegrast): weaker than that of Lifitegrast; TUNEL positive (Cy3 labeled) cells in cornea, apoptosis (dry eye mice model [3]; 7% (W/V) compound 1b): markedly decreased; also recorded: protective effect on apoptosis of ocular surface cells; difference in effect between the two concentrations (dry eye mice model [4]): no statistical difference in the effect between 5% and 7%
3 | CS(=O)(=O)c1cccc(C[C@H](NC(=O)c2c(Cl)cc3c(c2Cl)CCN(C(=O)Cc2ccc4occc4c2)C3)C(=O)O)c1 [Compound 1c, (S)-2-(2-(2-(Benzofuran-5-yl)acetyl)-5,7-dichloro-1,2,3,4-tetrahydroisoquinoline-6-carboxamido)-3-(3-(methylsulfonyl)phenyl)propanoic acid] | certain LFA-1/ICAM-1 antagonist activity | several micromol levels | –
4 | CS(=O)(=O)c1cccc(C[C@H](NC(=O)c2c(Cl)cc3c(c2Cl)CCN(C(=O)c2ccc4ncnn4c2)C3)C(=O)O)c1 [Compound 1d, (S)-2-(2-([1,2,4]Triazolo[1,5-a]pyridine-6-carbonyl)-5,7-dichloro-1,2,3,4-tetrahydroisoquinoline-6-carboxamido)-3-(3-(methylsulfonyl)phenyl)propanoic acid] | decreased LFA-1/ICAM-1 antagonist activity obviously | – | –
5 | C#Cc1cccc(C(=O)N2CCc3c(cc(Cl)c(C(=O)N[C@@H](Cc4cccc(S(C)(=O)=O)c4)C(=O)O)c3Cl)C2)c1 [Compound 1e, (S)-2-(2-(3-Ethynylbenzoyl)-5,7-dichloro-1,2,3,4-tetrahydroisoquinoline-6-carboxamido)-3-(3-(methylsulfonyl)phenyl)propanoic acid] | decreased LFA-1/ICAM-1 antagonist activity obviously | – | –
6 | O=C(NC(Cc1ccc2ncccc2c1)C(=O)O)c1c(Cl)cc2c(c1Cl)CCN(C(=O)c1ccc3ccoc3c1)C2 (centres unmarked) [Compound 1f, 2-(2-(Benzofuran-6-carbonyl)-5,7-dichloro-1,2,3,4-tetrahydroisoquinoline-6-carboxamido)-3-(quinolin-6-yl)propanoic acid] | – | several micromol levels | –
7 | O=C(NC(Cc1ccc2c(c1)S(=O)(=O)CC2)C(=O)O)c1c(Cl)cc2c(c1Cl)CCN(C(=O)c1ccc3ccoc3c1)C2 (centres unmarked) [Compound 1g, 2-(2-(Benzofuran-6-carbonyl)-5,7-dichloro-1,2,3,4-tetrahydroisoquinoline-6-carboxamido)-3-(1,1-dioxido-2,3-dihydrobenzo[b]thiophen-6-yl)propanoic acid] | loss of activity | – | –
8 | O=C1CCc2ccc(CC(NC(=O)c3c(Cl)cc4c(c3Cl)CCN(C(=O)c3ccc5ccoc5c3)C4)C(=O)O)cc2N1 (centres unmarked) [Compound 1h, 2-(2-(Benzofuran-6-carbonyl)-5,7-dichloro-1,2,3,4-tetrahydroisoquinoline-6-carboxamido)-3-(2-oxo-1,2,3,4-tetrahydroquinolin-7-yl)propanoic acid] | – | several micromol levels | –
9 | CS(=O)(=O)c1cccc(C[C@H](NC(=O)c2c(Cl)cc3c(c2Cl)CCN(C(=O)c2ccc4ccoc4c2)C3)C(=O)O)c1 [Lifitegrast, reference compound] | – | – | IC50 (LFA-1/ICAM-1 [1]; IC50, Jurkat T-cell adhesion assay, text and Fig. 3): ~10.5 nM; IC50 (LFA-1/ICAM-1 [5]): 9 nM

— paper PMC8853157 (Medicinal Chemistry Research, 2022)
